Here are results for 1 compound from ChEMBL document CHEMBL5647686, “B cell receptor-induced phosphorylation of Pyk2 and focal adhesion kinase involves integrins and the Rap GTPases and is required for B cell spreading” (J Biol Chem, 2009).

Data set [1] concerns A20. In words: Inhibition of anti-IgG-induced B-cell spreading in mouse A20 cells plated on fibronectin assessed as reduction in number of A20 cells that developed an elongated and spread morphology at 2.5 uM for 1 to 4 hrs by immunofluorescence assay. It counts as functional, cell-based. The conditions noted are these: time 1-4 hrs. The gist of the method:
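A20 cells pretreated 45 min with DMSO or 2.5 μm inhibitor in RPMI 1640 with 2% FCS, plated at 37 °C on wells coated with 2.63 μg/cm² fibronectin (BSA-blocked), and stimulated with 10 μg/ml soluble anti-IgG for 1, 2 or 4 h. Phase-dark cells with elongated or irregular shape counted as spread. Percentage of adherent cells; >150 cells counted per experiment, three experiments; one-tailed paired t test.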

The nature of data set [2]: Toxicity in mouse A20 cells by 7-amino-actinomycin D staining. It counts as cell-based.
Data set [3] has as its target Protein-tyrosine kinase 2-beta (Mus musculus) (UniProt Q9QVP9). Briefly: Inhibition of anti-Ig-induced tyrosine phosphorylation of Pyk2 in mouse A20 cells at 0.15 to 5 uM incubated for 45 mins before being stimulated with anti-IgG for 20 mins by immunoblotting. The class given is cell-based. The conditions noted are these: dose 0.15-5 µM, time 65.0 min. The gist of the method: (§1)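 A20 cells held in suspension in modified HEPES-buffered saline were treated with inhibitor at graded concentrations or DMSO for 45 min, then stimulated with 20 μg/ml anti-IgG for 20 min. Unstimulated controls were kept 45 min plus 20 min without stimulus. Cold lysis buffer was added, and lysates cleared. Pyk2 immunoprecipitates were blotted with 4G10 anti-Tyr(P) and reprobed for Pyk2. Whole lysates were blotted with 4G10 for total phosphotyrosine and for phospho-Erk.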
On the technique in general: In western blotting, separated proteins are transferred to a membrane and probed.

Data set [4] has as its system A20. Briefly: Inhibition of anti-Ig-induced SRC dependent overall protein tyrosine phosphorylation in mouse A20 cells under suspension conditions at 0.15 to 5 uM incubated for 45 mins before being stimulated with anti-IgG for 20 mins by immunoblotting. The class given is cell-based. Particulars: dose 0.15-5 µM, time 65.0 min. The gist of the method:
as §1

The test system of data set [5] is A20. In words: Inhibition of LFA-1 Ab-induced B-cell spreading in mouse A20 cells plated on anti-LFA-1 Ab coated plates at 2.5 uM for 1 to 3 hrs by immunofluorescence assay. The class given is functional, cell-based. Particulars: time 1-3 hrs. The gist of the method: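 A20 B lymphoma cells pretreated 45 min with DMSO or 2.5 μm inhibitor, then added to wells coated overnight at 4 °C with 2.63 μg/cm² rat anti-mouse LFA-1 mAb and blocked with 2% BSA/PBS. Incubated at 37 °C in RPMI 1640 with 2% FCS for 1 or 3 h. Cells scored as spread when phase dark, elongated or irregular with membrane processes. Percentage of adherent cells spread; mean ± S.E., >150 cells per experiment, three experiments; one-tailed paired t test vs DMSO.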

The target in data set [6] is Protein-tyrosine kinase 2-beta (Mus musculus) (UniProt Q9QVP9). Briefly: Inhibition of anti-Ig-induced tyrosine phosphorylation of Pyk2 in mouse A20 cells plated on collagen/fibronectin ECM at 0.15 to 5 uM incubated for 45 mins before being stimulated with anti-IgG for 20 mins by immunoblotting. It counts as cell-based. The conditions noted are these: dose 0.15-5 µM, time 65.0 min.
Sequence of Protein-tyrosine kinase 2-beta (Mus musculus) (Q9QVP9 whole entry, looked up): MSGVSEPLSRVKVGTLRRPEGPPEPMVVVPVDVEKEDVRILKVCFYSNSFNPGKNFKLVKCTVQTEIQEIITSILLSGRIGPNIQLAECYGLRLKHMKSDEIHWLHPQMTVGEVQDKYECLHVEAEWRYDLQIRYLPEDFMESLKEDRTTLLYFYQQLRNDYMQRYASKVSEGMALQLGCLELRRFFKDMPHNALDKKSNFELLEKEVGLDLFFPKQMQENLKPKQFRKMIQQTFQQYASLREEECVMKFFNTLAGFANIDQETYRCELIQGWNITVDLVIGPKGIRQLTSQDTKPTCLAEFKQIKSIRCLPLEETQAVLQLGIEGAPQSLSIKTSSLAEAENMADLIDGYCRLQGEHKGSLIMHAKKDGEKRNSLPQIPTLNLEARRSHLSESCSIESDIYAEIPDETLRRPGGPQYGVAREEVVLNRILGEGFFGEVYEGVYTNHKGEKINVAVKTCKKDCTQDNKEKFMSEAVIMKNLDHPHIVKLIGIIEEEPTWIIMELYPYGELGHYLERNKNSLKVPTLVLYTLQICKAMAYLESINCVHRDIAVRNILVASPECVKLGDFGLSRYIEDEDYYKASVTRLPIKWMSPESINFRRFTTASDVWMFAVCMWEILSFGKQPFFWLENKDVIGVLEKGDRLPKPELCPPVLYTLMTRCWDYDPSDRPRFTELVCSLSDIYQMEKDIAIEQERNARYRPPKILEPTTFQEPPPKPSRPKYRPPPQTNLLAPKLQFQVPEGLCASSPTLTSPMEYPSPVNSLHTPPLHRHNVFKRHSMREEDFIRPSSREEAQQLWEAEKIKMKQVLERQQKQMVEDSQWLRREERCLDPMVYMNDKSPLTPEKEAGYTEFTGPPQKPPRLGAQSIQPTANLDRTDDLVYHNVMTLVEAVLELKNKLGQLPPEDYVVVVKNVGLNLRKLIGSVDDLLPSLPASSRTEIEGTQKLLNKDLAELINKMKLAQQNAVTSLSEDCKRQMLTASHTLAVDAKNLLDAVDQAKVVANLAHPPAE

The target is the same in data set [7]. In words: Inhibition of […] tyrosine phosphorylation of Pyk2 in mouse A20 cells induced by clustering LFA-1 with plate-bound Abs at 2.5 to 5 uM incubated for 45 mins before being stimulated with anti-LFA-1 Abs for 30 mins by immunoblotting. The class given is cell-based. The conditions noted are these: dose 2.5-5 µM, time 75.0 min. An outline of the steps:
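A20 cells pretreated 45 min with inhibitor or DMSO were added for 30 min to wells coated with 2.63 μg/cm² anti-LFA-1 Abs. Lysates were cleared, and Pyk2 or FAK immunoprecipitates were blotted with 4G10 anti-Tyr(P).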

For data set [8], the system named is A20. Briefly: Inhibition of anti-Ig-induced tyrosine phosphorylation of FAK in mouse A20 cells plated on collagen/fibronectin ECM conditions at 0.15 to 5 uM incubated for 45 mins before being stimulated with anti-IgG for 20 mins by immunoblotting. The conditions noted are these: dose 0.15-5 µM, time 65.0 min. The class given is cell-based.
The test system of data set [9] is A20. In words: Inhibition of anti-Ig-induced tyrosine phosphorylation of ERK in mouse A20 cells under suspension conditions at 0.15 to 5 uM incubated for 45 mins before being stimulated with anti-IgG for 20 mins by immunoblotting. It counts as cell-based. The conditions noted are these: dose 0.15-5 µM, time 65.0 min. An outline of the steps: as §1
The target in data set [10] is Tyrosine-protein kinase SYK (Mus musculus) (UniProt P48025). In words: Inhibition of anti-Ig-induced SYK dependent overall protein tyrosine phosphorylation in mouse A20 cells under suspension conditions at 0.15 to 5 uM incubated for 45 mins before being stimulated with anti-IgG for 20 mins by immunoblotting. The class given is cell-based. The conditions noted are these: dose 0.15-5 µM, time 65.0 min. An outline of the steps:
as §1

The structures appear in SMILES notation. Activity calls are given as the source filed them. The calls are words filed in the database; no cut-off is given here.

Sequence of Tyrosine-protein kinase SYK (Mus musculus) (P48025 whole entry, looked up): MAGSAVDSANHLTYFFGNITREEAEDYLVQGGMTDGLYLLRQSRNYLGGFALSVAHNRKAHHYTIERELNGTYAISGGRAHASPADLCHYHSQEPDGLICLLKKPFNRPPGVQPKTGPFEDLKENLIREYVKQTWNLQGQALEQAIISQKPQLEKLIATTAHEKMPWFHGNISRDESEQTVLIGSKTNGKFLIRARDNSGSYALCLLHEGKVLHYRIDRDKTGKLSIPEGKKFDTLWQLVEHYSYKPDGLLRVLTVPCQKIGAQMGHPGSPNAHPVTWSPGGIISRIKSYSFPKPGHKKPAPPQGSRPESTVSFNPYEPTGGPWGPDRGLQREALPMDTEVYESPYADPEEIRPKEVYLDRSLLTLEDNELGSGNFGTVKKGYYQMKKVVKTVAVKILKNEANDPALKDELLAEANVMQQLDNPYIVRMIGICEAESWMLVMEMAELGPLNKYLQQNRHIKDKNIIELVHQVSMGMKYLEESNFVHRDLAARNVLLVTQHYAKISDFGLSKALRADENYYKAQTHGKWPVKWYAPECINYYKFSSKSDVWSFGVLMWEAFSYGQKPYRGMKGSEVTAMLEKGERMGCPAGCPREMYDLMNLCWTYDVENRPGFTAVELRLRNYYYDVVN

Turning to `CN(c1ccccc1CNc1nc(Nc2ccc3c(c2)CC(=O)N3)ncc1C(F)(F)F)S(C)(=O)=O`, the inhibition result (in the data set on A20 [1]; in [3]; in the data set with A20 [5]; in [6]; in data set [7]; with A20 [8]) was “Active” each time. For the same compound, the Activity result in data set [2] was “Non-Toxic”. For the same compound, the inhibition result (in the data set on A20 [4]; with A20 [9]; in [10]) was “inactive” each time.
